Experimental findings from ChEMBL document CHEMBL4002606, “Discovery of FZU-03,010 as a self-assembling anticancer amphiphile for acute myeloid leukemia” (Bioorg Med Chem Lett, 2017) are described below.

As usually defined, the IC50 is the concentration that gives 50% inhibition. High values mean weaker potency, low ones greater potency.

The subject of assay [1] is HL-60. Description: Growth inhibition of human HL60 cells at 0.63 uM after 48 hrs by MTT assay relative to control. It counts as functional. The note with it: for inhibition of growth at 0.63 µM: HL-60, 48 h, read-out: GI. A general note: Tetrazolium assays rely on reduction of a dye to a coloured formazan, in cell work by metabolically active cells.
Assay [2] concerns HL-60. Description: Growth inhibition of human HL60 cells at 1.25 uM after 48 hrs by MTT assay relative to control. The format is functional. The note with it: for inhibition of growth at 1.25 µM: HL-60, 48 h, read-out: GI.
Assay [3] concerns HL-60. Description: Growth inhibition of human HL60 cells at 2.5 uM after 48 hrs by MTT assay relative to control. It counts as functional. The note with it: for inhibition of growth at 2.5 µM: HL-60, 48 h, read-out: GI.
For assay [4], the system named is HL-60. Description: Growth inhibition of human HL60 cells at 5 uM after 48 hrs by MTT assay relative to control. It counts as functional. The note with it: for inhibition of growth at 5 µM: HL-60, 48 h, read-out: GI.
Assay [5] relates to HL-60. Description: Growth inhibition of human HL60 cells at 10 uM after 48 hrs by MTT assay relative to control. The note with it: for inhibition of growth at 10 µM: HL-60, 48 h, read-out: GI. It counts as functional.
The subject of assay [6] is HL-60. Description: Growth inhibition of human HL60 cells at 20 uM after 48 hrs by MTT assay relative to control. The note with it: for inhibition of growth at 20 µM: HL-60, 48 h, read-out: GI. The format is functional.
The test system of assay [7] is HL-60. Description: Growth inhibition of human HL60 cells at 40 uM after 48 hrs by MTT assay relative to control. The format is functional. The note with it: for inhibition of growth at 40 µM: HL-60, 48 h, read-out: GI.
Assay [8] has as its system HL-60. Description: Growth inhibition of human HL60 cells after 48 hrs by MTT assay. The format is functional, cell-based. The note with it: HL-60, 48 h. The gist of the method:
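HL-60 human promyelocytic leukemia cells; proliferation inhibition of the cells measured and reported as IC50; values are mean ± SE of at least three independent experiments.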

Structures are written as SMILES. The source made the active and inactive calls. The calls are words filed in the database; no cut-off is given here.

With `COc1cccc2c1C(=O)c1c(O)c3c(c(O)c1C2=O)C[C@@](O)(C(=O)CO)C[C@@H]3O[C@H]1C[C@H](N)[C@H](O)[C@H](C)O1` [DOXORUBICIN], the inhibition of growth at 0.63 µM in the assay on HL-60 [1] worked out at 80.8%. Besides, the inhibition of growth at 1.25 µM in the assay on HL-60 [2] is 82.5%. In the assay on HL-60 [3], the inhibition of growth at 2.5 µM came to 85.6%. Moreover, the inhibition of growth at 5 µM with HL-60 [4] is 95.4%. Further, the inhibition of growth at 10 µM in the assay with HL-60 [5] is above 99%. The inhibition of growth at 20 µM with HL-60 [6] is above 99%. For the same compound, the inhibition of growth at 40 µM in the assay on HL-60 [7] is above 99%. Moreover, the half-inhibitory concentration (IC50) in the assay with HL-60 [8] was below 0.63 µM.

For `C[C@H]1[C@H](C)CC[C@]2(C(=O)N(CCO)CCO)CC[C@]3(C)C(=CC[C@@H]4[C@@]5(C)Cc6cn[nH]c6C(C)(C)[C@@H]5CC[C@]43C)[C@H]12`, in the assay with HL-60 [1], the inhibition of growth at 0.63 µM stood at 3.54%. Moreover, the inhibition of growth at 1.25 µM in the assay on HL-60 [2] came out at 2.47%. Also, in the assay on HL-60 [3], the inhibition of growth at 2.5 µM came to 19.3%. Besides, the inhibition of growth at 5 µM with HL-60 [4] came out at 64.8%. The inhibition of growth at 10 µM with HL-60 [5] amounted to 86.8%. Also, the inhibition of growth at 20 µM with HL-60 [6] turned out to be 94%. Moreover, the inhibition of growth at 40 µM with HL-60 [7] is 93.6%. Besides, the concentration for half-maximal inhibition (IC50) with HL-60 [8] is 5.21 µM.

Turning to `C[C@H]1[C@H](C)CC[C@]2(C(=O)O)CC[C@]3(C)C(=CC[C@@H]4[C@@]5(C)C/C(=C/O)C(=O)C(C)(C)[C@@H]5CC[C@]43C)[C@H]12`, the inhibition of growth at 0.63 µM with HL-60 [1] came to 9.03%. Also, the inhibition of growth at 1.25 µM in the assay on HL-60 [2] turned out to be 18.5%. Moreover, the inhibition of growth at 2.5 µM with HL-60 [3] amounted to 33.9%. Besides, the inhibition of growth at 5 µM with HL-60 [4] was found to be 50.3%. In the assay with HL-60 [5], the inhibition of growth at 10 µM came to 67%. The inhibition of growth at 20 µM in the assay with HL-60 [6] was 72.4%. In addition, the inhibition of growth at 40 µM with HL-60 [7] is 89.8%. The compound further showed an IC50 in the assay on HL-60 [8] of 5.44 µM.

As to `C=CCNc1nc2c(s1)C[C@]1(C)[C@H]3CC=C4[C@@H]5[C@@H](C)[C@H](C)CC[C@]5(C(=O)O)CC[C@@]4(C)[C@]3(C)CC[C@H]1C2(C)C`, the “growth inhibition (GI)” value with HL-60 [1] is “inactive”. The inhibition of growth at 1.25 µM in the assay on HL-60 [2] came out at 0.33%. In addition, the inhibition of growth at 2.5 µM with HL-60 [3] is 4.73%. The inhibition of growth at 5 µM in the assay with HL-60 [4] was 13.4%. In addition, in the assay on HL-60 [5], the inhibition of growth at 10 µM turned out to be 20.3%. In the assay on HL-60 [6], the inhibition of growth at 20 µM came to 34.7%. The inhibition of growth at 40 µM in the assay on HL-60 [7] was found to be 49.8%. The compound also gave a half-inhibitory concentration (IC50) in the assay with HL-60 [8] above 40 µM.

For `CC(=O)NN/C=C1/C[C@]2(C)[C@H]3CC=C4[C@@H]5[C@@H](C)[C@H](C)CC[C@]5(C(=O)O)CC[C@@]4(C)[C@]3(C)CC[C@H]2C(C)(C)C1=O`, the inhibition of growth at 0.63 µM in the assay on HL-60 [1] came to 9.96%. For the same compound, the inhibition of growth at 1.25 µM in the assay on HL-60 [2] was found to be 20.7%. Further, the inhibition of growth at 2.5 µM in the assay on HL-60 [3] was found to be 28.8%. The inhibition of growth at 5 µM in the assay with HL-60 [4] is 41.7%. Further, in the assay with HL-60 [5], the inhibition of growth at 10 µM worked out at 61.7%. For the same compound, the inhibition of growth at 20 µM with HL-60 [6] stood at 69.7%. In addition, in the assay on HL-60 [7], the inhibition of growth at 40 µM stood at 93.1%. The IC50 in the assay on HL-60 [8] was 5.64 µM.

For `C[C@H]1[C@H](C)CC[C@]2(C(=O)O)CC[C@]3(C)C(=CC[C@@H]4[C@@]5(C)CCC(=O)C(C)(C)[C@@H]5CC[C@]43C)[C@H]12` [URSONIC ACID], the “growth inhibition (GI)” value in the assay with HL-60 [1], with HL-60 [2], with HL-60 [3], in the assay with HL-60 [4], in the assay with HL-60 [5] and with HL-60 [6] was “inactive” in each case. In addition, the “growth inhibition (GI)” value in the assay on HL-60 [7] is “inactive”. The compound also gave an IC50 with HL-60 [8] above 40 µM.

On to `C[C@H]1[C@H](C)CC[C@]2(C(=O)N(CCO)CCO)CC[C@]3(C)C(=CC[C@@H]4[C@@]5(C)CCC(=O)C(C)(C)[C@@H]5CC[C@]43C)[C@H]12`, for which the inhibition of growth at 0.63 µM with HL-60 [1] came out at 9.32%. The inhibition of growth at 1.25 µM in the assay on HL-60 [2] is 8.43%. For the same compound, in the assay with HL-60 [3], the inhibition of growth at 2.5 µM was determined as 12.4%. In addition, the inhibition of growth at 5 µM in the assay with HL-60 [4] stood at 26.7%. For the same compound, the inhibition of growth at 10 µM in the assay on HL-60 [5] came out at 53.7%. Moreover, the inhibition of growth at 20 µM in the assay with HL-60 [6] amounted to 86.5%. Besides, the inhibition of growth at 40 µM in the assay with HL-60 [7] was found to be 92.7%. The same compound displayed a concentration for half-maximal inhibition (IC50) in the assay with HL-60 [8] of 7.04 µM.
